aSyn UTR inh = 5' untranslated region of α-synuclein, MLPCN primary screen. alpha-synuclein 5'UTR reporter, inhibitor activity. 300,000 tested, 0.82% active. inhibition, % (tested at 7.5 µM). AID 1813; in the data active = inhibition above about 60%; inconclusive = no clear call, values can overlap the other calls;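 note: H4 neuroglioblastoma cells stably carrying SNCA 5'UTR luciferase fusion; 0% = DMSO wells and 100% = positive control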
SKKanGAS inh = inhibitors of SKKanGAS S. pyogenes growth in kanamycin (SK-promoter or general growth effect) | BacTiter-Glo, 6 h | inhibition, % at 7.5 µM | 300,000 tested, 1.3% active | AID 1662;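 active = mean replicate score, as percent of positive control median, at least 50; inconclusive = mean below 50 but one replicate at or above 50; inactive = mean and every replicate below 50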;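 note: strain carries kanamycin resistance gene driven by streptokinase promoter and grows in 40 µg/ml kanamycin; loss of luminescence reflects streptokinase promoter inhibition or plain growth inhibition; 0% = median of DMSO wells and 100% = positive control at its reference dose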
T cruzi repl = T. cruzi replication inhibition. AID 1885. T. cruzi beta-gal in NIH3T3, luminescence, 90 h. 300,000 tested, 1.4% active. inhibition, % (concentration not given with the values);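 active = mean inhibition across valid replicates above about 55%, limit read from the data; inconclusive = mean below that limit but half or more replicates reach it; inactive = mean below it, under half of replicates reach it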;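 note: signal also drops with host cell toxicity which is not excluded here; 0% = plate median of DMSO wells and 100% = zero luminescence signal; higher percent means less beta-gal luminescence so fewer parasites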
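Incubation – ≥90 h infection period, 3 h prior cell attachment · System – NIH/3T3 fibroblasts plus reporter T. cruzi · Doses – compound pinned at 50 nL/well, DMSO · Read-out basis – percent inhibition of parasite-derived β-gal signal · Signal – luminescent β-galactosidase signal after 60 min lysis · Also added – 5000 T. cruzi trypomastigotes/well · Medium – Low-serum DMEM with 2% FBS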
Mdm2-MdmX inh = disrupts the human Mdm2-MdmX interaction; O15151+Q00987; SaOS-2 split-luciferase Mdm2/MdmX complementation, luminescence; inhibition, % at 8 µM; 330,000 tested, 3% active; AID 485346;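 active = inhibition of at least 50% at 8 µM in the primary screen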
CSC inhib = cancer stem cell inhibition. cancer stem cell-like cells viability, luminescence. inhibition, % at 7.5 µM. 300,000 tested, 1.1% active. AID 2717; in the data active = inhibition above about 75%; inconclusive = no clear call, values can overlap the other calls; tested in HMLE shEcad cells
Mdm2-MdmX conf = confirmation of human Mdm2/MdmX interaction inhibitors. shares compounds with Mdm2-MdmX inh. Mdm2-MdmX binding, luminescent assay. inhibition, % at 8 µM. 10,000 tested, 55% active. AID 489028; in the data active = inhibition above about 40%
Full FLuc ctr = inhibits full-length luciferase, flagging false Mdm2/MdmX hits; shares compounds with Mdm2-MdmX inh; SaOS-2 full-length luciferase counterscreen, luminescence; inhibition, % at 8 µM; 6,200 tested, 77% active;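 active = mean inhibition at 8 µM reaching about 37%, which flags the compound as non-specific, limit read from the data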;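 note: p53-null SaOS-2 cells with luciferase driven by a doxycycline-inducible promoter; compound on cells about two nights before reading with doxycycline added after day one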
Numbers without * were called inactive; ? = inconclusive; / = no result given. An excerpt weighted towards active compounds, which were near 5.4% of everything screened.

SMILES	aSyn UTR inh	SKKanGAS inh	T cruzi repl	Mdm2-MdmX inh	CSC inhib	others
COc1ccc2sc(N(CCCN(C)C)C(=O)c3ccc(S(=O)(=O)N4CCc5ccccc5C4)cc3)nc2c1	3	20	57*	100*	91*	Mdm2-MdmX conf=99*;Full FLuc ctr=55*
Cn1cnc(C(=O)NCc2ccccc2)c1C(=O)NCc1ccccc1	/	/	/	14	21
COc1ccc(C2=COc3ccccc3C(=O)N2)cc1	-57	-2	-4	4	7
Cc1ccc(C(C)C)c(OCCNCCc2ccccc2)c1	-10	10	48	51*	56	Mdm2-MdmX conf=26
CC(=O)/C(C#N)=C1\NC(=O)C(Cc2ccccc2)S1 (configuration not stated)	-20	6	10	46	-12
CCCCCCc1cc2cc(C(=O)Nc3ccccc3)c(=O)oc2cc1O	92*	4	5	97*	100*	Mdm2-MdmX conf=61*;Full FLuc ctr=57*
Cc1ccc(C2=NN(C(=O)CSc3nc4ncc(Cl)cc4[nH]3)C(c3ccco3)C2)cc1 (configuration not stated)	-25	7	-12	-13	-11
COc1ccc(C[C@H]2CN3C(=NC[C@H]3Cc3ccccc3)N2CCNC(=O)c2ccc(C)c(Br)c2)cc1	28	-1	39	95*	31	Mdm2-MdmX conf=55*;Full FLuc ctr=37*
COc1ccc(Cl)cc1NC(=O)c1sc2nc(C)nc(N3CCOCC3)c2c1C	36	12	-1	45	8
CC(C)=CC1C(C(=O)NCCc2ccccc2)C1(C)C (configuration not stated)	-3	1	3	-3	1
CN(C)C(=O)CCc1ccc2c3c([nH]c2c1)[C@]1(CCC2CCCC2)[C@@H](C(=O)N2CCOCC2)C[C@H](CC(=O)NCc2cccc(C(F)(F)F)c2)C(=O)N1CC3	/	/	/	61*	/	Mdm2-MdmX conf=53*;Full FLuc ctr=59*
COc1ccc(C(=O)Nc2cc(C)c3c(=O)oc4ccccc4c3n2)cc1	-17	-1	-2	74*	-20	Mdm2-MdmX conf=25
CCC1(CC)NC(=O)N(CC(=O)OCC(=O)Nc2ncc(Cl)cc2Cl)C1=O	-13	5	2	10	/
O=C(OCc1ccccc1)c1ccccc1O	/	/	/	-7	/
COc1ccccc1CNC(=O)COC(=O)c1ncc(Cl)c(Cl)c1Cl	-7	2	-12	-5	/
CCc1cc(=O)oc2cc3occ(-c4ccc(OC)c(F)c4)c3cc12	-42	30	-3	64*	72	Mdm2-MdmX conf=74*;Full FLuc ctr=62*
Cc1cc(C)cc(NC(=O)Cn2nnc(C(=O)NCc3ccc4c(c3)OCO4)c2N)c1	36	3	4	55*	2	Mdm2-MdmX conf=37;Full FLuc ctr=55*
Fc1cccc(F)c1/C=C/c1ccc2ccccc2n1	4	-12	7	-174	28
COc1ccc2[nH]c3c(c2c1)CCN1C(=O)C(CC(=O)NCCN2CCOCC2)C[C@H](C(=O)N2CCOCC2)[C@@]31CCC1CCCC1 (some centres not stated)	/	/	/	66*	/	Mdm2-MdmX conf=-15
C/C(=N\OCc1ccc(C#N)cc1)c1ccccc1	-120	0	18	-102	1
Cc1cc(C(=O)CSc2nnnn2-c2ccccc2)c(C)n1CCc1ccccc1	12	-18	13	26	-8
COc1ccccc1-c1sc2cc3c(cc2c1-c1ccc(OCCN2CCCCC2)cc1)OCO3	/	/	/	98*	/	Mdm2-MdmX conf=42*;Full FLuc ctr=39*
COc1ccc(NC(=O)c2cccnc2)c(OC)c1	5	4	2	-11	/
O=C(CN1c2cccc3cccc(c23)S1(=O)=O)Nc1ccc(F)c(F)c1F	/	/	/	15	-3
COc1ccc([N+](=O)[O-])cc1N(CC(=O)N1CCN(Cc2ccccc2)CC1)S(C)(=O)=O	2	5	-9	-22	-5
SMILES	aSyn UTR inh	SKKanGAS inh	T cruzi repl	Mdm2-MdmX inh	CSC inhib	others
O=C(Nc1ccccc1C(=O)Nc1nnc(C(F)(F)F)s1)c1ccccc1Cl	13	101*	-34	95*	95*	Mdm2-MdmX conf=94*;Full FLuc ctr=22
COc1ccc(O)c(C(=O)c2cnc3c(c2)CN(C)C(=O)N3)c1	2	1	-5	63*	30	Mdm2-MdmX conf=41*;Full FLuc ctr=63*
CC(=O)c1sc(N/N=C\c2ccc(N(C)C)cc2)nc1C	-135	0	18	-79	0
O=C(c1cccs1)N1CCc2c([nH]c3ccccc23)C1c1ccc(Cl)cc1 (configuration not stated)	38	23	28	73*	6	Mdm2-MdmX conf=58*;Full FLuc ctr=97*
Cc1cc(-c2ccccc2)nc2cc(C(=O)N(Cc3ccccc3)Cc3ccccc3)nn12	40	44	29	51*	83*	Mdm2-MdmX conf=1
CC1Sc2ccc(C(=O)OCc3ccccc3Cl)cc2NC1=O (configuration not stated)	-147	-4	-10	-133	-12
